The values that follow come from PubChem BioAssay AID588627 (Johns Hopkins Ion Channel Center, 2011).

The whole screen tested about 310,000 compounds, of which about 1,400 (0.45%) were called active.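 Rule for the calls: active = calcium response B-score plate-corrected fluorescence ratio at least 3 library SD, with starting fluorescence B-score inside 5 SD; inactive = the rest.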 This excerpt belongs to a sample that is enriched for actives.

The target in the assay is Mas-related G-protein coupled receptor member X1 (Homo sapiens) (UniProt Q96LB2). Kind of assay: MrgX1 activation via calcium signaling – HEK293 cells, Fluo-4 calcium flux, primary screen (AID 588627).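 For B-score: B-score of the peak-minus-trough calcium fluorescence change over baseline.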 The following applies: Fluo-4 calcium fluorescence, agonist mode, at 10 µM; hits give high values. The essentials: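 Material: MrgX1-expressing HEK293 cells / Dosing: compound as first of three additions / Incubation: overnight seeding, then 1 h dark dye loading / Signal: Fluo-4 NW calcium fluorescence / Evaluation: B-scored fluorescence response ratio / Benchmarks: positive and negative control wells on each plate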
Sequence of Mas-related G-protein coupled receptor member X1 (Homo sapiens) (Q96LB2 whole entry, looked up): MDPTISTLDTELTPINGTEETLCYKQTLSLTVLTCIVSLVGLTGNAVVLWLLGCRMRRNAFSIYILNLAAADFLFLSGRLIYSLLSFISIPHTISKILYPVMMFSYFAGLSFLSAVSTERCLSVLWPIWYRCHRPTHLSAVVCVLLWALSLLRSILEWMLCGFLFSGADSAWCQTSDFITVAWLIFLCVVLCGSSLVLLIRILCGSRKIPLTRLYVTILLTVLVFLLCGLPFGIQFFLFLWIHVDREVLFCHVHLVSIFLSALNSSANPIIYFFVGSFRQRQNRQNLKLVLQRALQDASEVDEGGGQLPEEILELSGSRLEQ
As to `N/C(=N\OC(=O)CCCC(=O)O)c1ncc(C(F)(F)F)cc1Cl`, the B-score entry was “inactive”.
Consider `Cc1ccc(OCC(=O)NC(C)c2ccccc2)cc1C` (stereo unspecified), for which the B-score result is “inactive”.
For the compound `NC(=O)C1CCN(C(=O)CC2C(=O)NCCN2Cc2cccc(Oc3ccccc3)c2)CC1` (stereo unspecified), the B-score entry is “inactive”.
Take `Cc1cc(C)cc(NC(=O)c2cccc(NC(=O)C3C4CC5OC(=O)C3C5C4)c2)c1` (stereo unspecified): the B-score entry is “inactive”.
For `CCN(CC)c1ccc(C(=O)NNC(=O)CCc2nc3ccccc3c(=O)[nH]2)cc1`, the B-score result was “inactive”.
`CCOc1ccc(NC(=O)c2ccc(NC(=O)CN3C(=O)C(=O)N(CC(C)C)C3=O)cc2)cc1`: the B-score entry was “inactive”.
Take `CCOCCCNC(=S)Nc1ccc2nc(N3CCN(CC)CC3)cc(C)c2c1`: the B-score result was “inactive”.
For the compound `CCCCCOc1ccc(CSC2=NCCN2)cc1[N+](=O)[O-]`, the B-score result was “inactive”.
Turning to `CS(=O)(=O)N(CC(=O)N1CCCCCC1)c1cccc(Cl)c1Cl`, the B-score entry is “inactive”.
Turning to `CN(CC(=O)Nc1cccc(F)c1)C(=O)C1CSC2(C)CCC(=O)N12` (stereo unspecified), the B-score result was “inactive”.
As for `C/C(=N\Nc1cccc(C(=O)O)c1)c1ccc2c(c1)Nc1ccccc1S2`, the B-score result was “inactive”.
In the case of `COc1ccc(/C=C(\NC(=O)c2ccccc2)C(=O)NCCN2CCOCC2)cc1OC`, the B-score entry is “inactive”.
On to `CCCCCC(=O)NC(=S)NNC(=O)c1ccc([N+](=O)[O-])cc1`, for which the B-score entry is “inactive”.
`COC1(C2=NCCN2)COc2ccccc2O1` (stereo unspecified): the B-score result is “inactive”.
`COc1ccc(C(=O)NC2CCN(C(=S)NCCc3ccccc3)CC2)cc1`: the B-score entry is “inactive”.
Regarding `CS(=O)(=O)N(CC(=O)N1CCc2ccccc2C1)c1ccc(Br)cc1`, the B-score result is “inactive”.
For `COC(=O)CNC(c1ccccc1Cl)c1cc(Br)ccc1NC(=O)CCN1CCOCC1` (stereo unspecified), the B-score entry is “inactive”.
Then `OCc1ccc(OCCCOc2cccc3cccnc23)cc1`, with 27.9 (active); and `Cc1ccc(CSCC2Nc3ccc(C(=O)N4CCN(c5ccc(F)cc5)CC4)cc3NC2=O)cc1` (stereo unspecified), with “inactive”; and `Cc1cccc(-c2nc3ccccc3c(=O)n2NC(=O)Cc2ccc(Cl)cc2)c1`, with “inactive”.
In the case of `Cc1cc(OCCOc2cccc3cccnc23)c(C)cc1Cl`, the B-score result is “inactive”.
With `CC1(C(=O)O)CCC(C(=O)Nc2ccc(Cl)c(Cl)c2)C1(C)C` (stereo unspecified), the B-score was 30.1 (active).
For `COc1cc(OC)cc(C(=O)N[C@H](C(=O)OCC(=O)NC(C)c2ccccc2)C(C)C)c1` (stereo partly specified), the B-score was 36 (active).
With `O=C(CN1C(=O)NC2(CCCCC2)C1=O)NCCc1c[nH]c2ccccc12`, the B-score entry is “inactive”.
Regarding `CCN(CC(=O)Nc1ccc2c(c1)OCCO2)Cc1cc(=O)oc2cc(C)c(C)cc12`, the B-score result is “inactive”.
Turning to `COc1ccc(OC)c(C(=O)c2ccc(C(=O)O)cc2)c1`, the B-score entry is “inactive”.
Consider `CN(c1ccccc1)c1ccc(/C=c2\s/c(=C(/C#N)C(=O)C(C)(C)C)n(Cc3ccco3)c2=O)cc1`, for which the B-score was 193 (active).
As for `Cc1ccc(NC(=O)c2ccn(C(=O)Nc3ccccc3)n2)c(C)c1`, the B-score entry was “inactive”.
Consider `Cc1cc(O)c(C2(O)C(=O)Nc3ccccc32)cc1C` (stereo unspecified), for which the B-score result was “inactive”.
On to `CC(=O)OCC(COC(C)=O)OC(C)=O`, for which the B-score entry is “inactive”.
In the case of `C=CCC1=C/C(=C\c2c(N)n3nc(CC(=O)N4CCOCC4)sc3nc2=O)C=C(OC)C1=O`, the B-score entry is “inactive”.
As to `Cc1cc2nc(C(F)(F)F)cc(-c3cccs3)n2n1`, the B-score result is “inactive”.
For `CCCCC(=O)NNC(=S)NC(=O)C(c1ccccc1)c1ccccc1`, the B-score was 145 (active).
As for `O=C1CC2(CCCC2)Oc2ccc(Cl)cc21`, the B-score result is “inactive”.
In the case of `COc1ccccc1N(CC(=O)N1CCCCC1)S(=O)(=O)c1ccccc1`, the B-score is 50 (active).
Then `COc1cccc(-c2ccc(SCC(=O)N3CCN(c4ccccc4)CC3)nn2)c1`, with “inactive”.
For the compound `Cc1ccc(S(=O)(=O)NC2CCCCCC2)cc1C(N)=O`, the B-score entry is “inactive”.
Then `COC(=O)Cn1cc(/C=C/[N+](=O)[O-])c2ccccc21`, with 31.6 (active).
For `CCCCN(C)CCCNC(=O)c1cc(-c2cccs2)nc2ccccc12`, the B-score result is “inactive”.
As to `Fc1ccc2[nH]c3c(N4CCSCC4)ncnc3c2c1`, the B-score is 29.1 (active).
For the compound `COc1cc(NC(=O)c2ccc3c(c2)OCO3)ccc1NC(=O)c1cccs1`, the B-score result is “inactive”.
Take `CN1CCN(C(=O)c2ccc(NS(=O)(=O)c3ccccc3)cc2)CC1`: the B-score entry is “inactive”.
With `CN(Cc1ccccc1)C(=O)CCc1ccccc1`, the B-score entry was “inactive”.
With `CCS(=O)(=O)n1nc(-c2ccccc2)nc1SCc1ccccc1`, the B-score is 27.5 (active).
For the compound `CCC(C)(C(=O)NC1CCCC1)N(C(=O)CNC(C)=O)c1ccc(C)cc1` (stereo unspecified), the B-score result is “inactive”.
Consider `CN(C)/N=C/c1cc(Cl)cc([N+](=O)[O-])c1O`, for which the B-score entry was “inactive”.
Then `O=C1NC(=O)C2C1C(c1ccc([N+](=O)[O-])cc1)=NN2Cc1ccccc1` (stereo unspecified), with 42.5 (active); and `COc1cc(/C=C2/C(=O)NN(c3ccc(F)cc3)C2=O)cc([N+](=O)[O-])c1O`, with “inactive”; and `Cc1cc(C(=O)NNC(=S)Nc2ccccc2C)cs1`, with “inactive”.
With `NC(=O)N1CCCC1C(=O)Nc1ccc(Cl)c(Cl)c1` (stereo unspecified), the B-score result is “inactive”.
For the compound `Cc1n[nH]c(=O)c2c1nnn2Cc1ccc(F)cc1`, the B-score entry is “inactive”.
Turning to `Cc1[nH][nH]c(=O)c1C(c1ccc(-c2ccc(Cl)cc2)o1)c1c(C)[nH][nH]c1=O`, the B-score is 46.3 (active).
Regarding `COc1cccc(COC(=O)C2CCN(S(=O)(=O)c3ccc(Cl)cc3)CC2)c1OC`, the B-score entry is “inactive”.
In the case of `CC(C)CC(=O)NC(=S)NNC(=O)c1cccc([N+](=O)[O-])c1`, the B-score was 70.6 (active).
Under `O=C(/C=C/c1cccc([N+](=O)[O-])c1)N1CCN(Cc2ccccc2)CC1` stands “inactive”; under `Cc1nn(CCCC(=O)NCc2ccccc2Cl)c(=O)c2nccn12`, “inactive”.
In the case of `CCCC[C@@H]1CN=C(N)N1CCCC`, the B-score entry was “inactive”.
In the case of `NC1=NC(=O)C2(COC(c3ccccc3Cl)OC2)S1` (stereo unspecified), the B-score entry was “inactive”.
For the compound `CCNS(=O)(=O)c1ccc(CCC(=O)N2CCN(c3ccc(OC)cc3)CC2)cc1`, the B-score entry was “inactive”.
Turning to `O=C(/C=C/c1ccc(Cl)c([N+](=O)[O-])c1)c1cccnc1`, the B-score result is “inactive”.
Consider `O=C(Nc1ccccc1)c1nnsc1S(=O)(=O)c1ccc(Cl)cc1`, for which the B-score was 33.9 (active).
On to `Cc1ccc(CNC(=O)CCC(=O)N2CC(C)Sc3ccccc32)cc1` (stereo unspecified), for which the B-score result is “inactive”.
As for `CCCc1nc(N2CCN(C)CC2)c2sc(=S)n(-c3ccccc3)c2n1`, the B-score entry was “inactive”.
For the compound `COc1cc(CO)ccc1OCC(=O)Nc1cccc2ccccc12`, the B-score result was “inactive”.
With `O=C1/C(=C/c2ccc(F)cc2)SC(=S)N1CCCC(=O)N1CCCCC1CCO` (stereo unspecified), the B-score entry is “inactive”.
Under `CCCCN1C(=O)/C(=C2/Sc3ccc(Cl)cc3N2CC)SC1=S` stands 34.9 (active).
